Experimental data published in publication PMC7526717 (Journal of Clinical Oncology, 2020).
Where “and” joins values, the source holds several entries; their conditions need not be identical. Equal values may be shown once. Entries after “also recorded” stand apart in the source; their conditions may differ. Read-outs that look alike come from different tables or passages of the source.

Tests used:
[1] = Plasma pharmacokinetics in patients; assay type: in vivo, human
[2] = Phase I study safety: TEAEs, DLTs, MTD; assay type: in vivo, human; conditions: for MTD: maximum dose evaluated 200 mg twice a day
Outline: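 Oral test compound was given at 20-200 mg twice a day or 100-250 mg once daily in 28-day cycles, using pharmacologically guided 3 + 3 escalation. A level was safe with zero DLTs in three or one in six patients. AEs were recorded from consent to 30 days after last dose and investigator-graded by CTCAE v4.03. Safety population: all patients dosed.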

VEGFR2 = conditions: cited from earlier work
advanced GIST = conditions: cited from earlier work
BRAF = conditions: cited from earlier work
PDGFRB = conditions: cited from earlier work
[3] = test system: advanced gastrointestinal stromal tumor (GIST); assay: Phase I study efficacy, investigator assessed, RECIST version 1.1; assay type: in vivo, human; conditions: 150 mg once daily
Outline: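 Patients with advanced GIST after ≥1 prior systemic therapy received oral test compound 150 mg once daily in 28-day cycles, in dose-escalation or expansion. Imaging at screening, after cycles 2, 4 and 6, then every three cycles and at final visit. Responses were investigator-assessed per RECIST 1.1 and confirmed about 28 days later. Intent-to-treat population, grouped by line of therapy.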

TIE2 = conditions: cited from earlier work
metastatic GIST = conditions: first-line; cited from earlier work
GIST [4] = conditions: cited from earlier work
GIST [5] = conditions: cited from earlier work; remark: listed apart in the source
[6] = 150 mg once daily, cycle 1 day 15

CCn1c(=O)c(-c2cc(NC(=O)Nc3ccccc3)c(F)cc2Br)cc2cnc(N)cc21 [DP-5439]
accumulation [1, 6]: 4.6- to 5.3 fold
exposure (AUC) relative to parent ripretinib ([1]; 15 days of dosing at 150 mg once daily): approximately 129%
exposure (AUC) relative to parent ripretinib ([1]; single 150-mg doses): approximately 49%

CCn1c(=O)c(-c2cc(NC(=O)Nc3ccccc3)c(F)cc2Br)cc2cnc(NC)cc21 [Ripretinib, 1-[4-bromo-5-[1-ethyl-7-(methylamino)-2-oxo-1,2-dihydro-1,6-naphthyridin-3-yl]-2-fluorophenyl]-3-phenylurea]
DLT ([2]; 100 mg twice a day (n = 12)): asymptomatic grade 3 lipase elevation
DLT ([2]; 150 mg once daily (n = 12)): asymptomatic grade 4 creatine phosphokinase increase
DLT ([2]; 200 mg twice a day (n = 7)): asymptomatic grade 3 lipase elevation
Alopecia, Total Grades 1–4 ([2]; GIST, 150 mg once daily): 88 [62.0%] No. (%) and 88 (62.0%) No. (%)
Constipation, Total Grades 1–4 ([2]; GIST, 150 mg once daily): 56 [39.4%] No. (%)
Decreased appetite, Total Grades 1–4 ([2]; GIST, 150 mg once daily): 48 [33.8%] No. (%)
Diarrhea, Total Grades 1–4 ([2]; GIST, 150 mg once daily): 47 [33.1%] No. (%)
Fatigue, Total Grades 1–4 ([2]; GIST, 150 mg once daily): 78 [54.9%] No. (%)
Lipase increased, Grade 3/4 ([2]; GIST, 150 mg once daily): 25 (17.6%) No. (%)
Myalgia, Total Grades 1–4 ([2]; GIST, 150 mg once daily): 69 [48.6%] No. (%)
Nausea, Total Grades 1–4 ([2]; GIST, 150 mg once daily): 65 [45.8%] No. (%)
PPES, Total Grades 1–4 ([2]; GIST, 150 mg once daily): 62 [43.7%] No. (%)
TEAEs leading to a dose reduction ([2]; GIST, 150 mg once daily): 26 (18.3%) patients (%)
TEAEs leading to treatment interruption ([2]; GIST, 150 mg once daily): 77 (54.2%) patients (%)
Treatment-emergent SAE: abdominal pain ([2]; GIST, 150 mg once daily): 14 [9.9%] n [%]
Treatment-emergent SAE: cancer surgery ([2]; GIST, 150 mg once daily): 7 [4.9%] n [%]
Treatment-emergent SAE: death ([2]; GIST, 150 mg once daily): 11 [7.7%] n [%]
Treatment-emergent SAE: sepsis ([2]; GIST, 150 mg once daily): 6 [4.2%] n [%]
patients who discontinued study treatment because of PPES ([2]; GIST, 150 mg once daily): no patients
Any TEAE ([2]; GIST, 150 mg once daily, total): 142 (100%) No. (%)
Any TEAE, grade 3 and 4 ([2]; all patients): 173 (67.1%) No. (%)
Any TEAE, grade All ([2]; all patients): 257 (99.6%) No. (%)
TEAEs leading to a dose reduction ([2]; all patients): 38 (14.7%) patients (%)
TEAEs leading to treatment interruption ([2]; all patients): 127 (49.2%) patients (%)
Treatment-emergent SAE: abdominal pain ([2]; all patients): 17 [6.6%] n [%]
Treatment-emergent SAE: cancer surgery ([2]; all patients): 10 [3.9%] n [%]
Treatment-emergent SAE: death ([2]; all patients): 16 [6.2%] n [%]
Treatment-emergent SAE: dyspnea ([2]; all patients): 8 [3.1%] n [%]
discontinued study treatment secondary to a drug-related TEAE ([2]; all patients): 16 (6.2%) patients (%)
treatment-emergent serious adverse event (SAE) ([2]; all patients): 137 (53.1%) patients (%)
DLTs reported ([2]; dose-escalation phase): Three
patients at each dose level who experienced a DLT ([2]; dose-escalation phase): < 33%
RP2D ([2]; in vivo): 150 mg once daily
MTD [2]: no maximum tolerated dose was reached
MTD ([2]; listed as ripretinib): not reached; also recorded: No MTD was reached
inhibition in vitro (VEGFR2): inhibits
mPFS (advanced GIST): 6.3 month
Cmax higher compared with cycle 1 day 1 [1, 6]: 61%
accumulation on the basis of AUC0-12h ([1]; 150 mg once daily, cycle 1 day 15 vs day 1): 66%
Tmax ([1]; human, plasma, oral, time to Tmax, single doses, fasting, cycle 1 day 1): 2 to 10 h
CV% for Cmax and AUC0-24h ([1]; single doses with PK data for at least 10 patients): 35%-60%
inhibition in vitro (BRAF): inhibits
inhibition in vitro (PDGFRB): inhibits
Duration of response, median (95% CI) ([3]; fourth line or greater): 17.5 months
ORR (95% CI) ([3]; fourth line or greater): 7.2%
PFS, median (95% CI) ([3]; fourth line or greater): 5.5 months
probability of PFS at 12 months ([3]; fourth line or greater): 21.2%
Duration of response, median (95% CI) ([3]; second line): 18.4 months
ORR (95% CI) ([3]; second line): 19.4%
PFS, median (95% CI) ([3]; second line): 10.7 months
probability of PFS at 12 months ([3]; second line): 33.5%
ORR (95% CI) ([3]; third line): 14.3%
PFS, median (95% CI) ([3]; third line): 8.3 months
probability of PFS at 12 months ([3]; third line): 29.2%
Duration of response, median (95% CI) ([3]; total): 18.4 months
ORR (95% CI) ([3]; total): 11.3%
inhibition in vitro (TIE2): inhibits

Cc1ccc(NC(=O)c2ccc(CN3CCN(C)CC3)cc2)cc1Nc1nccc(-c2cccnc2)n1 [imatinib]
mPFS (metastatic GIST): 1.7-2 years

CNC(=O)c1cc(Oc2ccc(NC(=O)Nc3ccc(Cl)c(C(F)(F)F)c3)c(F)c2)ccn1 [regorafenib]
syndromes such as PPES, grade 3 (GIST [4]): 19.7%
mPFS (GIST [4]; third-line): ~4.8 months

CCN(CC)CCNC(=O)c1c(C)[nH]c(/C=C2\C(=O)Nc3ccc(F)cc32)c1C [sunitinib]
syndromes such as PPES, grade 3 (GIST [5]): 4%
mPFS (GIST [5]; second-line): approximately 5.6 months
